The source of these data is ChEMBL document CHEMBL5329164, “Design, synthesis, and evaluation of BTK-targeting PROTACs with optimized bioavailability in vitro and in vivo” (RSC Med Chem, 2023).

The source made the active and inactive calls. The rule behind the calls is not given here.

Data set [1] concerns the target T1, Protein cereblon/Tyrosine-protein kinase BTK (Homo sapiens) (UniProt Q06187+Q96SW2). Kind of data set: PROTAC activity at CRBN/ BTK in human Ramos cells assessed as induction of BTK degradation at 100 nM incubated for 24 hrs by immunoblot analysis relative to control. It is filed as cell-based. The gist of the method:
(§1)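 Ramos cells in supplemented RPMI 1640 were plated at 3×10^5 cells/well and treated with compound for 24 h. Lysates in SDS sample buffer were heated at 100 °C for 15 min and run on 10% SDS-PAGE, then transferred to PVDF. Membranes were probed overnight at 4 °C for BTK, GSPT1 and β-actin.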
(In general: Immunoblotting shows a protein as a band on a membrane.)

The target of data set [2] is T1, Protein cereblon/Tyrosine-protein kinase BTK (Homo sapiens). In words: PROTAC activity at CRBN/ BTK in human Ramos cells assessed as induction of BTK degradation at 300 nM incubated for 24 hrs by immunoblot analysis relative to control. In kind it is cell-based. The gist of the method: as §1
Data set [3] can be described thus: Apparent permeability across apical to basal side in MDCK-II cells at 10 uM measured for 120 mins by LC-MS/MS analysis. In kind it is ADME, cell-based, Canis lupus familiaris. The settings on record: dog. The gist of the method:
(§2)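 MDCK monolayers were grown on Transwell inserts (5 x 10^4 cells/cm²) and used at day 5. Compound at 10 μM in HBSS with 10 mM Hepes, pH 7.40, was dosed apically or basolaterally and incubated at 37±1 °C. Lucifer yellow passage below 1% confirmed monolayer integrity.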

A short description of data set [4]: Apparent permeability across basal to apical side in MDCK-II cells at 10 uM measured for 120 mins by LC-MS/MS analysis. It is filed as ADME, cell-based, Canis lupus familiaris. The settings on record: dog. In short, it runs like this:
as §2

Data set [5] can be described thus: Apparent permeability across apical to basal side in MDCK-II cells assessed as compound recovery at 10 uM measured for 120 mins by LC-MS/MS analysis. It is filed as ADME, cell-based, Canis lupus familiaris. The settings on record: dog, read-out: Drug recovery. The gist of the method: (§3)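 MDCK monolayers were grown on Transwell inserts (5 x 10^4 cells/cm²) and used at day 5. Compound at 10 μM in HBSS with 10 mM Hepes, pH 7.40, was dosed apically or basolaterally and incubated at 37±1 °C. Receiver and donor samples were taken at 120 min and quantified by LC-MS/MS against an internal standard. Lucifer yellow passage below 1% confirmed monolayer integrity.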

A short description of data set [6]: Apparent permeability across basal to apical side in MDCK-II cells assessed as compound recovery at 10 uM measured for 120 mins by LC-MS/MS analysis. It is filed as ADME, cell-based, Canis lupus familiaris. The settings on record: dog, read-out: Drug recovery. The gist of the method: as §3
Data set [7] addresses T1, Protein cereblon/Tyrosine-protein kinase BTK (Homo sapiens). Kind of data set: PROTAC activity at CRBN/ BTK in human DOHH-2 cells assessed as induction of BTK degradation at 1.2 to 300 nM incubated for 24 hrs by immunoblot analysis. It is filed as cell-based. The settings on record: dose 1.2-300 nM. The gist of the method:
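DOHH2 cells were grown in RPMI 1640 with 10% FBS, 1% penicillin-streptomycin, 1% nonessential amino acids and 50 µM 2-mercaptoethanol at 37 °C under 5% CO₂. Cells were treated with compound at various concentrations, lysed in SDS buffer and separated on 10% SDS-PAGE. Blots were transferred to PVDF and probed for BTK, with β-actin as loading control.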

Data set [8] in a line: Solubility in DMSO:Cremophor EL:1xPBS mixture at 10 mg/ml. In kind it is physicochemical.
A short description of data set [9]: Solubility in DMSO:Cremophor EL:1xPBS mixture at 10 mg/ml incubated for 7 days. In kind it is physicochemical. The settings on record: 168 h, time 7 day.

T1 sequence (Q06187 2-659 limits assumed): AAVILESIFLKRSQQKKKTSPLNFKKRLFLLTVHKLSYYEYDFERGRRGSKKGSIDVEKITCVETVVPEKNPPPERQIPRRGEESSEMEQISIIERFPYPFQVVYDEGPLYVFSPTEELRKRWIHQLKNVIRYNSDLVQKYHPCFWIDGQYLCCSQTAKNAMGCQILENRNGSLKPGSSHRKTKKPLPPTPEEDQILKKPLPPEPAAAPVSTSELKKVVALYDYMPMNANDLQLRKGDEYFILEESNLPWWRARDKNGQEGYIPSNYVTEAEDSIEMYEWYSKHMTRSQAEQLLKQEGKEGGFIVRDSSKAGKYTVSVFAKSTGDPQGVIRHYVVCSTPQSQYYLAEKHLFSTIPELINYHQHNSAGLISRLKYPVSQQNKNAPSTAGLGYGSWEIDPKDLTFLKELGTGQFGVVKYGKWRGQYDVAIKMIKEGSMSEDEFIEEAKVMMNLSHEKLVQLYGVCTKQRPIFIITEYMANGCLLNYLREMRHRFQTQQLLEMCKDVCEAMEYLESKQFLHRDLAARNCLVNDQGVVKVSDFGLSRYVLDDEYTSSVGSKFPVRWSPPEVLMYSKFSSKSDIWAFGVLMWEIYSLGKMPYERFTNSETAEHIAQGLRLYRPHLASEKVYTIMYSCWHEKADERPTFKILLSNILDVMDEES
T1 sequence (Q96SW2 whole entry partner): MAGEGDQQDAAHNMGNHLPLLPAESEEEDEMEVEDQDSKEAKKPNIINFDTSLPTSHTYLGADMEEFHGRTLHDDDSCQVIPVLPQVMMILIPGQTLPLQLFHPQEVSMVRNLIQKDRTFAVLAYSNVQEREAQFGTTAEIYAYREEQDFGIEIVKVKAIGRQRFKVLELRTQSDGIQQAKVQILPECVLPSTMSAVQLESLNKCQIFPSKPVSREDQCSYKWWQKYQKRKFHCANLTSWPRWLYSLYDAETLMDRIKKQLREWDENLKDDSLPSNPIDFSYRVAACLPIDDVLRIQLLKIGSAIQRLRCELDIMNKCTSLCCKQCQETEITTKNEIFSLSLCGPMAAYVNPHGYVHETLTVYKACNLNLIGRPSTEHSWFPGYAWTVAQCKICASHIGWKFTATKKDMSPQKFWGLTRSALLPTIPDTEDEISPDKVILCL

`Nc1ncnc2c1c(-c1ccc(Oc3ccccc3)cc1)nn2[C@@H]1CCCN(C(=O)c2ccc(Nc3ccc4c(c3)CN(C3CCC(=O)NC3=O)C4=O)cc2)C1` (stereo partly specified): the Activity came to 6.9% in data set [1] and 12% in [2].

As to `Nc1ncnc2c1c(-c1ccc(Oc3ccccc3)cc1)nn2[C@@H]1CCCN(C(=O)N2CCN(c3ccc4c(c3)C(=O)N(C3CCC(=O)NC3=O)C4=O)CC2)C1` (stereo partly specified), the figures for the Activity in data set [1] and in data set [2] were 78.4% and 79.7%, respectively.

On to `Nc1ncnc2c1c(-c1ccc(Oc3ccccc3)cc1)nn2[C@@H]1CCCN(C(=O)N2CC3(C2)CN(c2ccc4c(c2)C(=O)N(C2CCC(=O)NC2=O)C4=O)C3)C1` (stereo partly specified), for which the Activity in [1] came to 23.1%; in data set [2] it was 24.5%.

What is called Papp A→B is the apparent permeability from the apical to the basolateral side of a cell layer. Broadly, the Papp B→A is how fast a substance crosses the layer from the basolateral side. As for `COCCc1ccc(OCC(O)CNC(C)C)cc1` (stereo unspecified) [METOPROLOL], the Papp A→B at 2 h, 10 µM in [3] was 21.1 ×10⁻⁶ cm/s. The basolateral-to-apical permeability (Papp B→A) at 2 h, 10 µM in [4] stood at 11.3 ×10⁻⁶ cm/s. For the same compound, the recovery at 2 h, 10 µM is 97.1% in data set [5] and 95.9% in [6].

In the case of `Nc1ncnc2c1c(-c1ccc(Oc3ccccc3)cc1)nn2[C@@H]1CCCN(C(=O)c2cn(CCOCCOCCOCCCc3cccc4c3CN(C3CCC(=O)NC3=O)C4=O)nn2)C1` (stereo partly specified), in data set [1], the Activity came out at 28.5%. Also, the outcome in data set [7] was Active. Besides, the solubility result in data set [8] and in [9] was “Insoluble” throughout.

In the case of `Nc1ncnc2c1c(-c1ccc(Oc3ccccc3)cc1)nn2[C@@H]1CCCN(C(=O)c2ccc(Nc3ccc4c(c3)C(=O)N(C3CCC(=O)NC3=O)C4=O)cc2)C1` (stereo partly specified), the Activity stood at 18.2% in data set [1] and 20.1% in data set [2].
